{"source": "ChEMBL document CHEMBL1759940", "about": "“Synthesis and anticonvulsant activity of 8-alkoxy-5,6-dihydro-4H-[1,2,4]triazolo[4,3-a][1]benzazepin-1-one derivatives” (Eur J Med Chem, 2011)", "key": {"[1]": {"species_on_record": "Mus musculus", "experiment": "Protective index, ratio of TD50 for Swiss mouse to ED50 for Swiss mouse by maximal electroshock-induced seizures test", "format": "functional"}, "[2]": {"experiment": "Neurotoxicity against Swiss mouse after 4 hrs by rotarod ataxia test", "format": "toxicity, organism-based", "details": "in vivo", "procedure,_shortened": "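Neurologic deficit was scored in Swiss mice (18-22 g) by rotarod ataxia test after i.p. dosing in DMSO (phase I: 30, 100, 300 mg/kg, assessed at 30 min and 4 h). For TD50, groups of 10 mice received a range of doses giving at least three points within 10-90% minimal neurotoxicity, calculated by trimmed Spearman-Karber with 95% confidence intervals.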"}, "[3]": {"test_system": "Mus musculus", "experiment": "Anticonvulsant activity in ip dosed Swiss mouse assessed as protection against maximal electroshock-induced seizures administered 30 mins before electroshock challenge measured after 30 mins", "format": "functional", "procedure,_shortened": "(§1)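 Phase II quantification in Swiss mice (18-22 g), with compounds dissolved in DMSO and given i.p. Groups of 10 mice received a range of doses until at least three points fell within 10-90% protection against MES-induced seizures. ED50 and 95% confidence intervals were derived by the trimmed Spearman-Karber method.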"}, "[4]": {"test_system": "Mus musculus", "experiment": "Protective index, ratio of TD50 for Swiss mouse to ED50 for Swiss mouse by subcutaneous pentylenetetrazol-induced seizure test", "format": "functional"}, "[5]": {"test_system": "Mus musculus", "experiment": "Anticonvulsant activity in Swiss mouse assessed as protection against maximal electroshock-induced seizures at 30 mg/kg, ip administered 30 mins before electroshock challenge measured after 30 mins", "format": "functional, organism-based", "parameters": "dose 30 mg/kg", "procedure,_shortened": "(§2)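 Swiss mice (18-22 g) given the test compound i.p. in DMSO at 30, 100 or 300 mg/kg for phase I screening. Maximal electroshock was applied 30 min after dosing, and protection against the MES-induced seizure was scored.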"}, "[6]": {"test_system": "Mus musculus", "experiment": "Anticonvulsant activity in ip dosed Swiss mouse assessed as protection against maximal electroshock-induced seizures after 30 mins", "format": "functional", "details": "0.5 h", "procedure,_shortened": "as §1"}, "[7]": {"test_system": "Mus musculus", "experiment": "Anticonvulsant activity in Swiss mouse assessed as protection against subcutaneous pentylenetetrazol-induced seizures at 100 mg/kg, ip after 30 mins", "format": "functional, organism-based", "parameters": "dose 100 mg/kg", "procedure,_shortened": "(§3)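 Swiss mice (18-22 g) were dosed i.p. in DMSO at 30, 100 or 300 mg/kg. Pentylenetetrazol (85 mg/kg) was then injected s.c. Protection meant no clonic spasms lasting at least 5 s over a 30 min period after test compound administration.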"}, "[8]": {"test_system": "Mus musculus", "experiment": "Anticonvulsant activity in Swiss mouse assessed as protection against maximal electroshock-induced seizures at 100 mg/kg, ip administered 30 mins before electroshock challenge measured after 30 mins", "format": "functional, organism-based", "parameters": "dose 100 mg/kg", "procedure,_shortened": "as §2"}, "[9]": {"test_system": "Mus musculus", "experiment": "Anticonvulsant activity in Swiss mouse assessed as protection against maximal induced seizures at 300 mg/kg, ip administered 30 mins before electroshock challenge measured after 30 mins", "format": "functional, organism-based", "parameters": "dose 300 mg/kg", "procedure,_shortened": "as §2"}, "[10]": {"test_system": "Mus musculus", "experiment": "Anticonvulsant activity in Swiss mouse assessed as protection against subcutaneous pentylenetetrazol-induced seizures at 300 mg/kg, ip after 30 mins", "format": "functional, organism-based", "parameters": "dose 300 mg/kg", "procedure,_shortened": "as §3"}, "[11]": {"test_system": "Mus musculus", "experiment": "Anticonvulsant activity in Swiss mouse assessed as protection against subcutaneous pentylenetetrazol-induced seizures at 30 mg/kg, ip after 30 mins", "format": "functional, organism-based", "parameters": "dose 30 mg/kg", "procedure,_shortened": "as §3"}}, "note": "Calls of active or inactive are those of the source. The calls are words filed in the database; no cut-off is given here.", "data": [{"smiles": "O=c1[nH]nc2n1-c1ccc(OCc3cccc(Cl)c3)cc1CCC2", "values": [{"measurement": "PI", "setting": "[1]", "value": ">35.3"}, {"measurement": "TD50 at 4 h", "setting": "[2]", "value": "> 931", "unit": "mg/kg"}, {"measurement": "ED50", "setting": "[3]", "value": 26.4, "unit": "mg/kg"}]}, {"smiles": "CCCCCCOc1ccc2c(c1)CCCc1n[nH]c(=O)n1-2", "values": [{"measurement": "PI", "setting": "[4]", "value": ">24"}, {"measurement": "Activity", "setting": "[5]", "value": "Active"}, {"measurement": "PI", "setting": "[1]", "value": ">62.4"}, {"measurement": "ED50", "setting": "[6]", "value": 17.9, "unit": "mg/kg"}, {"measurement": "TD50 at 4 h", "setting": "[2]", "value": "> 1120", "unit": "mg/kg"}, {"measurement": "ED50", "setting": "[3]", "value": 17.9, "unit": "mg/kg"}, {"measurement": "Activity", "setting": "[7]", "value": "Active"}]}, {"smiles": "CCCCCCCCOc1ccc2c(c1)CCCc1n[nH]c(=O)n1-2", "values": [{"measurement": "PI", "setting": "[4]", "value": ">22.2"}, {"measurement": "PI", "setting": "[1]", "value": ">54"}, {"measurement": "ED50", "setting": "[6]", "value": 20.7, "unit": "mg/kg"}, {"measurement": "TD50 at 4 h", "setting": "[2]", "value": "> 1120", "unit": "mg/kg"}, {"measurement": "ED50", "setting": "[3]", "value": 20.7, "unit": "mg/kg"}, {"measurement": "Activity", "setting": "[7]", "value": "Active"}]}, {"smiles": "O=c1[nH]nc2n1-c1ccc(OCc3ccc(Br)cc3)cc1CCC2", "values": [{"measurement": "PI", "setting": "[1]", "value": ">16.7"}, {"measurement": "TD50 at 4 h", "setting": "[2]", "value": "> 931", "unit": "mg/kg"}, {"measurement": "ED50", "setting": "[3]", "value": 55.8, "unit": "mg/kg"}, {"measurement": "Activity", "setting": "[8]", "value": "Active"}]}, {"smiles": "NC(=O)N1c2ccccc2C=Cc2ccccc21", "note": "[CARBAMAZEPINE]", "values": [{"measurement": "PI", "setting": "[4]", "value": "<0.74"}, {"measurement": "ED50", "setting": "[6]", "value": 9.2, "unit": "mg/kg"}, {"measurement": "TD50 at 4 h", "setting": "[2]", "value": 74.4, "unit": "mg/kg"}, {"measurement": "ED50", "setting": "[3]", "value": 9.2, "unit": "mg/kg"}]}, {"smiles": "CCCCCOc1ccc2c(c1)CCCc1n[nH]c(=O)n1-2", "values": [{"measurement": "PI", "setting": "[4]", "value": ">29.4"}, {"measurement": "Activity", "setting": "[5]", "value": "Active"}, {"measurement": "PI", "setting": "[1]", "value": ">45.4"}, {"measurement": "ED50", "setting": "[6]", "value": 24.6, "unit": "mg/kg"}, {"measurement": "TD50 at 4 h", "setting": "[2]", "value": "> 1120", "unit": "mg/kg"}, {"measurement": "ED50", "setting": "[3]", "value": 24.6, "unit": "mg/kg"}, {"measurement": "Activity", "setting": "[7]", "value": "Active"}]}, {"smiles": "COc1ccc2c(c1)CCCc1n[nH]c(=O)n1-2", "values": [{"measurement": "Activity", "setting": "[9]", "value": "Active"}, {"measurement": "Activity", "setting": "[10]", "value": "inactive"}, {"measurement": "Activity", "setting": "[11]", "value": "inactive"}, {"measurement": "Activity", "setting": "[7]", "value": "inactive"}]}, {"smiles": "O=c1[nH]nc2n1-c1ccc(OCc3ccccc3F)cc1CCC2", "values": [{"measurement": "Activity", "setting": "[5]", "value": "Active"}, {"measurement": "PI", "setting": "[1]", "value": ">50.6"}, {"measurement": "Activity", "setting": "[10]", "value": "inactive"}, {"measurement": "TD50 at 4 h", "setting": "[2]", "value": "> 931", "unit": "mg/kg"}, {"measurement": "ED50", "setting": "[3]", "value": 18.4, "unit": "mg/kg"}, {"measurement": "Activity", "setting": "[11]", "value": "inactive"}]}, {"smiles": "O=c1[nH]nc2n1-c1ccc(OCc3ccccc3)cc1CCC2", "values": [{"measurement": "PI", "setting": "[1]", "value": ">30.5"}, {"measurement": "TD50 at 4 h", "setting": "[2]", "value": "> 931", "unit": "mg/kg"}, {"measurement": "ED50", "setting": "[3]", "value": 30.5, "unit": "mg/kg"}, {"measurement": "Activity", "setting": "[8]", "value": "Active"}]}, {"smiles": "Cc1ccc(COc2ccc3c(c2)CCCc2n[nH]c(=O)n2-3)cc1", "values": [{"measurement": "PI", "setting": "[1]", "value": ">18.6"}, {"measurement": "TD50 at 4 h", "setting": "[2]", "value": "> 931", "unit": "mg/kg"}, {"measurement": "ED50", "setting": "[3]", "value": 50, "unit": "mg/kg"}, {"measurement": "Activity", "setting": "[11]", "value": "inactive"}, {"measurement": "Activity", "setting": "[7]", "value": "inactive"}]}, {"smiles": "O=c1[nH]nc2n1-c1ccc(OCc3ccc(F)cc3)cc1CCC2", "values": [{"measurement": "PI", "setting": "[1]", "value": ">40.8"}, {"measurement": "TD50 at 4 h", "setting": "[2]", "value": "> 931", "unit": "mg/kg"}, {"measurement": "ED50", "setting": "[3]", "value": 22.8, "unit": "mg/kg"}, {"measurement": "Activity", "setting": "[11]", "value": "inactive"}]}, {"smiles": "O=c1[nH]nc2n1-c1ccc(OCc3cccc(F)c3)cc1CCC2", "values": [{"measurement": "Activity", "setting": "[5]", "value": "Active"}, {"measurement": "PI", "setting": "[1]", "value": ">52.9"}, {"measurement": "TD50 at 4 h", "setting": "[2]", "value": "> 931", "unit": "mg/kg"}, {"measurement": "ED50", "setting": "[3]", "value": 17.6, "unit": "mg/kg"}, {"measurement": "Activity", "setting": "[11]", "value": "inactive"}, {"measurement": "Activity", "setting": "[7]", "value": "inactive"}]}, {"smiles": "CCCOc1ccc2c(c1)CCCc1n[nH]c(=O)n1-2", "values": [{"measurement": "PI", "setting": "[1]", "value": ">12.3"}, {"measurement": "TD50 at 4 h", "setting": "[2]", "value": "> 931", "unit": "mg/kg"}, {"measurement": "ED50", "setting": "[3]", "value": 75.5, "unit": "mg/kg"}, {"measurement": "Activity", "setting": "[11]", "value": "inactive"}]}, {"smiles": "O=c1[nH]nc2n1-c1ccc(OCc3ccc(Cl)cc3)cc1CCC2", "values": [{"measurement": "PI", "setting": "[1]", "value": ">23.2"}, {"measurement": "Activity", "setting": "[10]", "value": "inactive"}, {"measurement": "TD50 at 4 h", "setting": "[2]", "value": "> 931", "unit": "mg/kg"}, {"measurement": "ED50", "setting": "[3]", "value": 40.1, "unit": "mg/kg"}, {"measurement": "Activity", "setting": "[8]", "value": "Active"}]}, {"smiles": "O=c1[nH]nc2n1-c1ccc(OCc3ccccc3Cl)cc1CCC2", "values": [{"measurement": "PI", "setting": "[1]", "value": ">28.3"}, {"measurement": "TD50 at 4 h", "setting": "[2]", "value": "> 931", "unit": "mg/kg"}, {"measurement": "ED50", "setting": "[3]", "value": 32.9, "unit": "mg/kg"}, {"measurement": "Activity", "setting": "[8]", "value": "Active"}, {"measurement": "Activity", "setting": "[7]", "value": "inactive"}]}, {"smiles": "CCCCCCCOc1ccc2c(c1)CCCc1n[nH]c(=O)n1-2", "values": [{"measurement": "PI", "setting": "[4]", "value": ">25.9"}, {"measurement": "Activity", "setting": "[5]", "value": "Active"}, {"measurement": "PI", "setting": "[1]", "value": ">63.4"}, {"measurement": "ED50", "setting": "[6]", "value": 17.6, "unit": "mg/kg"}, {"measurement": "TD50 at 4 h", "setting": "[2]", "value": "> 1120", "unit": "mg/kg"}, {"measurement": "ED50", "setting": "[3]", "value": 17.6, "unit": "mg/kg"}, {"measurement": "Activity", "setting": "[7]", "value": "Active"}]}, {"smiles": "CCCCOc1ccc2c(c1)CCCc1n[nH]c(=O)n1-2", "values": [{"measurement": "PI", "setting": "[4]", "value": ">17"}, {"measurement": "PI", "setting": "[1]", "value": ">29.9"}, {"measurement": "ED50", "setting": "[6]", "value": 37.3, "unit": "mg/kg"}, {"measurement": "TD50 at 4 h", "setting": "[2]", "value": "> 1120", "unit": "mg/kg"}, {"measurement": "ED50", "setting": "[3]", "value": 37.3, "unit": "mg/kg"}, {"measurement": "Activity", "setting": "[8]", "value": "Active"}, {"measurement": "Activity", "setting": "[7]", "value": "Active"}]}]}
